Results reported in ChEMBL document CHEMBL1156690, “Synthesis, anti-HIV-1 integrase, and cytotoxic activities of 4-chloro-N-(4-oxopyrimidin-2-yl)-2-mercaptobenzenesulfonamide derivatives” (Eur J Med Chem, 2008).

Tests used:
SF-268 [1] = experiment: (§1) Growth inhibition of human SF268 cells; assay type: functional
In short: (§2)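 Run by the US National Cancer Institute in vitro screen against a panel of 53–57 human tumor cell lines. GI₅₀ is defined as the molar concentration inhibiting 50% net cell growth. TGI is the concentration giving total growth inhibition.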

Malme-3M = experiment: Growth inhibition of human MALME-3M cells; assay type: functional; in short: as §2
HOP-62 = experiment: Growth inhibition of human HOP62 cells; assay type: functional; in short: as §2
KM12 = experiment: Growth inhibition of human KM12 cells; assay type: functional; in short: as §2
BT-549 = experiment: Growth inhibition of human BT549 cells; assay type: functional; in short: as §2
A498 = experiment: Growth inhibition of human A498 cells; assay type: functional; in short: as §2
[2] = biological target: T1, Human immunodeficiency virus type 1 integrase (Human immunodeficiency virus 1, UniProt Q7ZJM1); experiment: Inhibition of HIV1 integrase 3' processing activity
In short: (§3)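 HIV-1 integrase (200 nM final) preincubated 30 min at 30 °C with inhibitor in buffer (pH 7.2 MOPS, NaCl, HEPES, EDTA, DTT, 10% glycerol, 7.5 mM MnCl₂, 0.1 mg/ml BSA, 2-mercaptoethanol, 10% DMSO). 20 nM 5'-³²P-labeled linear oligonucleotide substrate then added for 1 h. Quenched with formamide loading dye; products resolved on denaturing 20% polyacrylamide/urea gel. IC₅₀ reported for each step.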

SR = experiment: Growth inhibition of human SR cells; assay type: functional; in short: as §2
M14 = experiment: Growth inhibition of human M14 cells; assay type: functional; in short: as §2
SNB-19 = experiment: Growth inhibition of human SNB19 cells; assay type: functional; in short: as §2
MOLT-4 = experiment: Growth inhibition of human MOLT4 cells; assay type: functional; in short: as §2
HCT-116 = experiment: Growth inhibition of human HCT116 cells; assay type: functional; in short: as §2
NCI-H322M = experiment: Growth inhibition of human NCI-H322M cells; assay type: functional; in short: as §2
EKVX = experiment: Growth inhibition of human EKVX cells; assay type: functional; in short: as §2
UACC-62 = experiment: Growth inhibition of human UACC62 cells; assay type: functional; in short: as §2
SF-268 [3] = experiment: as §1; assay type: functional; in short: as §2; remark: listed apart in the source
SK-MEL-5 = experiment: Growth inhibition of human SK-MEL-5 cells; assay type: functional; in short: as §2
LOX IMVI = experiment: Growth inhibition of human LOX IMVI cells; assay type: functional; conditions: Homo sapiens, LOX IMVI; in short: as §2
NCI-H522 = experiment: Growth inhibition of human NCI-H522 cells; assay type: functional; in short: as §2
SNB-75 = experiment: Growth inhibition of human SNB75 cells; assay type: functional; in short: as §2
SN12C = experiment: Growth inhibition of human SN12C cells; assay type: functional; in short: as §2
[4] = biological target: T1, Human immunodeficiency virus type 1 integrase; experiment: Inhibition of HIV1 integrase strand transfer activity; in short: as §3
CCRF-CEM = experiment: Growth inhibition of human CCRF-CEM cells; assay type: functional; in short: as §2
HCC 2998 = experiment: Growth inhibition of human HCC2998 cells; assay type: functional; in short: as §2
T47D = experiment: Growth inhibition of human T47D cells; assay type: functional; in short: as §2

T1 sequence (Q7ZJM1 whole entry): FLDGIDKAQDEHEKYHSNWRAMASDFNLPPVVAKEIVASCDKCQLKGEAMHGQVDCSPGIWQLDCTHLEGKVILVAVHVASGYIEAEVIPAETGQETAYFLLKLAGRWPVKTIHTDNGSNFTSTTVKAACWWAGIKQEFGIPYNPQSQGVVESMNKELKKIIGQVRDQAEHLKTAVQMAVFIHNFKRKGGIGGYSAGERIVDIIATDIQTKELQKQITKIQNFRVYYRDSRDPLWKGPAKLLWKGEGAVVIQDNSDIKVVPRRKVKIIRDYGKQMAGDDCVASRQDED

Q: Which GI50 (SF-268 [1]) does the source give for `Cc1cc(S(=O)(=O)Nc2nc3cc(-c4ccsc4)sc3c(=O)n2Cc2ccco2)c(S)cc1Cl` here?
A: > 100 µM

Q: And the GI50 (Malme-3M)?
A: > 100 µM

Q: And the GI50 (HOP-62)?
A: > 100 µM

Q: And the GI50 (KM12)?
A: > 100 µM

Q: What about the GI50 (BT-549) of the same compound?
A: > 100 µM

Q: And the GI50 (A498)?
A: > 100 µM

Q: And the IC50 [2]?
A: 8 µM

Q: And the GI50 (SR)?
A: > 100 µM

Q: What about the GI50 (M14) of the same compound?
A: > 100 µM

Q: What about the GI50 (SNB-19) of the same compound?
A: > 100 µM

Q: What about the GI50 (MOLT-4) of the same compound?
A: > 100 µM

Q: What about the GI50 (HCT-116) of the same compound?
A: > 100 µM

Q: And the GI50 (NCI-H322M)?
A: > 100 µM

Q: And the GI50 (EKVX)?
A: > 100 µM

Q: And the GI50 (UACC-62)?
A: > 100 µM

Q: What about the GI50 (SF-268 [3]) of the same compound?
A: > 100 µM

Q: And the GI50 (SK-MEL-5)?
A: > 100 µM

Q: What about the GI50 (LOX IMVI) of the same compound?
A: > 100 µM

Q: What about the GI50 (NCI-H522) of the same compound?
A: > 100 µM

Q: And the GI50 (SNB-75)?
A: > 100 µM

Q: And the GI50 (SN12C)?
A: > 100 µM

Q: And the IC50 [4]?
A: 6 µM

Q: What about the GI50 (CCRF-CEM) of the same compound?
A: > 100 µM

Q: And the GI50 (HCC 2998)?
A: > 100 µM

Q: And the GI50 (T47D)?
A: > 100 µM
